Active and inactive are the calls of the source. The rule behind the calls is not given here. Non-standard residues stand in square brackets, D forms with d. Residues, ends and D or L forms follow the SMILES beside them. dTrp(2-Me) = Cc1[nH]c2ccccc2c1C[C@@H](N)C(=O)O
What was measured:
[1] = target: T1, Platelet glycoprotein 4 (Homo sapiens, UniProt P16671); assay: Antagonist activity at human CD36-oxLDL binding at 10 ug/mL after 2 hrs by ELISA
[2] = target: T1, Platelet glycoprotein 4; assay: Antagonist activity at human CD36 expressed in insect Sf9 cells assessed as inhibition of DiL-acetylated LDL uptake at 10 ug/ml after 5 hrs by fluorometric analysis; type: functional
Method in brief: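 Sf9 cells in Grace's medium with 10% heat-inactivated FBS at 27 °C, plated at 6.0×10⁵ cells/well, infected 1 h with recombinant hCD36 or wild-type baculovirus, then refed. After two days, washed into Grace/0.5% BSA. Compound added from DMSO for 1 h at 27 °C, then DiI-AcLDL.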

[3] = target: T1, Platelet glycoprotein 4; assay: Antagonist activity at human CD36-oxLDL binding after 2 hrs by ELISA
Method in brief: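 Plate wells coated with oxLDL at 4 °C for 8–12 h, washed with PBS and blocked in PBS/1% BSA for 1–2 h at 4 °C. His-tagged CD36 or vector control protein added for 1 h at 4 °C, then compound or hexarelin, incubated 2 h.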

[4] = target: T1, Platelet glycoprotein 4; assay: Antagonist activity at human CD36-oxLDL binding at 10 uM after 2 hrs by ELISA

T1 sequence (P16671 whole entry): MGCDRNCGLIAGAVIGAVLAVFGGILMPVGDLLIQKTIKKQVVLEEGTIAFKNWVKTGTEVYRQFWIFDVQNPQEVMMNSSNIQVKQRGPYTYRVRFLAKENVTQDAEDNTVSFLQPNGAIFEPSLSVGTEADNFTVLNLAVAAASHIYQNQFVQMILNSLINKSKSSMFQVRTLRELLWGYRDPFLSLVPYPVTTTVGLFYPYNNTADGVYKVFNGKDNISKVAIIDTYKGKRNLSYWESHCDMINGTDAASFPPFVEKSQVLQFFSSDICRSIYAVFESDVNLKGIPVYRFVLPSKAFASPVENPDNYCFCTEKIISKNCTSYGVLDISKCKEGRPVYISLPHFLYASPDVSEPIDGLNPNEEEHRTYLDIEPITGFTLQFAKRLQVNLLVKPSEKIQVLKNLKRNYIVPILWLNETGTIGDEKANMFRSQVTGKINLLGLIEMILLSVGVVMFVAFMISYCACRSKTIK

Row | Compound | inhibition [1] [%] | inhibition [2] | IC50 [3] [µM] | inhibition [4] [%]
1 | COc1cc2cc[n+](CCc3ccc(Cl)cc3)cc2cc1OC | < 10 |  |  | 
2 | COc1cc2cc[n+](CCc3cccc(C(F)(F)F)c3)cc2cc1OC | < 10 |  |  | 
3 | COc1ccc(CC[n+]2ccc3cc(OC)c(OC)cc3c2)cc1 | 28.6 |  |  | 
4 | COc1ccc2cc[n+](CCc3cccc(F)c3)cc2c1OC | 52.1 | Active | 6.9 | 
5 | COc1ccc2cc[n+](CCc3ccccc3C)cc2c1O | 11.5 |  |  | 
6 | COc1ccc(CC[n+]2ccc3cc(O)c(OC)cc3c2)cc1 | 76.3 | Active |  | 
7 | Oc1ccc2cc[n+](CCc3ccccc3)cc2c1 | < 10 |  |  | 
8 | COc1ccc2cc[n+](CCc3ccccc3)cc2c1OC | < 10 |  |  | 
9 | COc1cc2cc[n+](CCc3cccc(F)c3)cc2cc1OC | 20.9 |  |  | 
10 | COc1cc2c[n+](CCc3cccc(Cl)c3)ccc2cc1O | 33.6 |  |  | 
11 | COc1cc2c[n+](CCc3cccc(F)c3)c(O)cc2cc1O | < 10 |  |  | 
12 | COc1cc2cc[n+](CCc3ccccc3)cc2cc1OC | 10 |  |  | 
13 | COc1cc2c[n+](CCc3ccccc3C)c(O)cc2cc1O | < 10 |  |  | 
14 | COc1cc2c[n+](CCc3ccccc3)ccc2cc1O | 31 |  |  | 
15 | COc1cc2c[n+](CCc3ccc(Cl)cc3)ccc2cc1O | < 10 |  |  | 
16 | COc1ccc2cc[n+](CCc3ccc(Cl)cc3)cc2c1OC | 25.4 |  |  | 
17 | COc1ccc(CC[n+]2ccc3ccc(O)cc3c2)cc1 | 28.7 |  |  | 
18 | Oc1ccc2cc[n+](CCc3cccc(C(F)(F)F)c3)cc2c1 | 48.4 | Active | 3.39 | 
19 | Cc1[nH]c2ccccc2c1C[C@@H](NC(=O)[C@@H](N)Cc1c[nH]cn1)C(=O)N[C@@H](C)C(=O)N[C@@H](Cc1c[nH]c2ccccc12)C(=O)N[C@H](Cc1ccccc1)C(=O)N[C@@H](CCCCN)C(N)=O (H-H[dTrp(2-Me)]AW[dF]K-NH2) |  |  |  | 37.6
20 | COc1ccc2cc[n+](CCc3ccccc3)cc2c1 | 47.4 |  |  | 
21 | COc1ccc2cc[n+](CCc3ccccc3C)cc2c1OC | 46.6 | Active | 4.36 | 
22 | COc1cc2c[n+](CCc3cccc(Cl)c3)c(O)cc2cc1O | 33.2 |  |  | 
23 | COc1ccc(CC[n+]2ccc3ccc(OC)c(O)c3c2)cc1 | < 10 |  |  | 
24 | COc1cc2c[n+](CCc3ccc(F)cc3)ccc2cc1O | 42.4 | Active | 5.99 | 
25 | COc1ccc2cc[n+](CCc3ccc(F)cc3)cc2c1O | 29.6 |  |  | 
26 | COc1ccc2cc[n+](CCc3ccccc3)cc2c1O | 77.9 | Active | 0.633 | 
27 | Oc1ccc2cc[n+](CCc3ccccc3F)cc2c1 | 21.7 |  |  | 
